Active and inactive are the calls of the source. The calls are words filed in the database; no cut-off is given here.
Columns and labels:
[1] = tested on: HL-60; assay: Induction of autophagy in p53-deficient human HL60 cells at 50 uM after 6 hrs by acridine orange staining; format: functional, cell-based
In short: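 Autophagy scored by flow cytometry of HL-60 cells stained with acridine orange after 6 h exposure.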

[2] = tested on: PC-3; assay: Anticancer activity against human PC3 cells assessed as growth inhibition at 50 uM after 48 hrs by SRB assay; format: functional; details: PC-3, 48 h, read-out: GI
In short: (§1)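 Cells exposed to test compounds at 50 µM for 48 h. Read-out is percent growth inhibition, with SEM given. 5-Fluorouracil and adriamycin serve as reference agents.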

[3] = tested on: HL-60; assay: Induction of apoptosis in p53-deficient human HL60 cells assessed as post-apoptotic cells at 50 uM after 6 hrs by FITC-conjugated annexinV/PI-based flow cytometric analysis (reference value: 1 %); format: functional
In short: (§2)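 HL-60 cells incubated with each analog at 50 µM for 6 h, stained with annexin V-FITC/propidium iodide and analysed by flow cytometry. Lower right quadrant is apoptotic, upper right post-apoptotic, upper left necrotic. Three experiments, with representative dot plots shown.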

[4] = tested on: HL-60; assay: Induction of necrosis in p53-deficient human HL60 cells at 50 uM after 6 hrs by FITC-conjugated annexinV/PI-based flow cytometric analysis; format: functional, cell-based; in short: as §2
[5] = tested on: HEp-2; assay: Anticancer activity against human Hep2 cells assessed as growth inhibition at 50 uM after 48 hrs by SRB assay; format: functional; details: HEp-2, 48 h, read-out: GI; in short: as §1
[6] = tested on: SW-620; assay: Anticancer activity against human SW620 cells assessed as growth inhibition at 50 uM after 48 hrs by SRB assay; format: functional; details: SW-620, 48 h, read-out: GI; in short: as §1
[7] = tested on: HL-60; assay: Induction of apoptosis in p53-deficient human HL60 cells assessed as apoptotic cells at 50 uM after 6 hrs by FITC-conjugated annexinV/PI-based flow cytometric analysis (reference value: 5 %); format: functional; in short: as §2
[8] = tested on: COLO 205; assay: Anticancer activity against human COLO205 cells assessed as growth inhibition at 50 uM after 48 hrs by SRB assay; format: functional; details: COLO 205, 48 h, read-out: GI; in short: as §1
[9] = tested on: HT-29; assay: Anticancer activity against human HT-29 cells assessed as growth inhibition at 50 uM after 48 hrs by SRB assay; format: functional; details: HT-29, 48 h, read-out: GI; in short: as §1
[10] = tested on: HL-60; assay: Induction of apoptosis in p53-deficient human HL60 cells assessed as DNA fragmentation at 50 uM after 6 hrs by agarose gel electrophoresis; format: functional, cell-based
In short: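 2 × 10⁶ HL-60 cells treated with derivatives at 50 µM for 6 h, then scored for an apoptotic DNA ladder of 180–200 bp fragments or multiples. The positive control is 4 µM camptothecin for 6 h.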

[11] = tested on: HL-60; assay: Anticancer activity against human HL60 cells after 48 hrs by MTT assay; format: functional, cell-based; details: HL-60, 48 h
In short: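 Cell proliferation measured by MTT. Cells are incubated with each analog for 48 h at the indicated concentrations, then MTT reduction is read as an index of viability. OD of the untreated control is taken as 100% viability, and IC50 is derived from this.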

[12] = tested on: DU-145; assay: Anticancer activity against human DU145 cells assessed as growth inhibition at 50 uM after 48 hrs by SRB assay; format: functional; details: DU-145, 48 h, read-out: GI; in short: as §1

| SMILES | Activity [1] | inhibition of growth at 50 µM [2] [%] | Activity [3] [%] | Activity [4] | inhibition of growth at 50 µM [5] [%] | inhibition of growth at 50 µM [6] [%] | Activity [7] [%] | inhibition of growth at 50 µM [8] [%] | inhibition of growth at 50 µM [9] [%] | Activity [10] | IC50 [11] [µM] | inhibition of growth at 50 µM [12] [%] |
| --- | --- | --- | --- | --- | --- | --- | --- | --- | --- | --- | --- | --- |
| CCC(=O)O[C@@H]1CC[C@@]2(C)[C@@H](CC[C@]3(C)[C@@H]2C(=O)C=C2[C@@H]4[C@@H](C)[C@H](C)CC[C@]4(C)CC[C@]23C)[C@@]1(C)C(=O)O | inactive | 64 | 17 | inactive | 69 | 85 | 21 | 87 | 89 | Active | 16 | 25 |
| CCC(=O)O[C@@H]1CC[C@@]2(C)[C@@H](CC[C@]3(C)[C@@H]2CC=C2[C@@H]4[C@@H](C)[C@H](C)CC[C@]4(C)CC[C@]23C)[C@@]1(C)C(=O)O | inactive | 93 | 24 | inactive | 86 | 94 | 23 | 84 | 93 | Active | 13 | 91 |
| CC[C@@]1(O)C(=O)OCc2c1cc1n(c2=O)Cc2cc3ccccc3nc2-1 [CAMPTOTHECIN] | – | – | 7 | – | – | – | 18 | – | – | – | – | – |
| C[C@H]1[C@H](C)CC[C@]2(C)CC[C@]3(C)C(=CC[C@@H]4[C@@]5(C)CC[C@@H](O)[C@](C)(C(=O)O)[C@@H]5CC[C@]43C)[C@H]12 [BOSWELLIC ACID] | inactive | 100 | 34 | inactive | 43 | 64 | 20 | 85 | 66 | – | 15 | 92 |
| CCC(=O)O[C@H]1CC[C@@]2(C)[C@@H](CC[C@]3(C)[C@@H]2CC=C2[C@@H]4[C@@H](C)[C@H](C)CC[C@]4(C)CC[C@]23C)[C@@]1(C)C(=O)O | inactive | 95 | 20 | inactive | 87 | 89 | 18 | 86 | 92 | Active | 12 | 88 |
| CCCC(=O)O[C@@H]1CC[C@@]2(C)[C@@H](CC[C@]3(C)[C@@H]2CC=C2[C@@H]4[C@@H](C)[C@H](C)CC[C@]4(C)CC[C@]23C)[C@@]1(C)C(=O)O | inactive | 77 | 13 | inactive | 94 | 93 | 31 | 88 | 95 | Active | 14 | 89 |
| COC(=O)[C@@]1(C)C(=O)CC[C@]2(C)[C@H]3C(=O)C=C4[C@@H]5[C@@H](C)[C@H](C)CC[C@]5(C)CC[C@@]4(C)[C@]3(C)CC[C@@H]12 | – | 3 | – | – | 10 | 11 | – | 30 | 17 | – | – | 23 |

From ChEMBL document CHEMBL1932969, “Acyl derivatives of boswellic acids as inhibitors of NF-κB and STATs” (Bioorg Med Chem Lett, 2012)
